According to ChEMBL document CHEMBL2010643 (Bioorg Med Chem Lett, 2012):
Active and inactive are the calls of the source. The rule behind the calls is not given here.

What was measured:
Brain [1] = assay: AUClast in Swiss albino mouse brain at 10 mg/kg, po; type: ADME, organism-based; parameters: time 0 - last, dose 10 mg/kg, route oral; details: in vivo
Summary of the method: (§1)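 Male Swiss Albino mice were given a single dose, either intravenous at 1 mg/kg or oral at 10 mg/kg. AUClast was measured in plasma and in brain. Half-life, plasma clearance, volume of distribution and oral bioavailability were derived from the plasma data.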

[2] = target: Tyrosine-protein kinase BTK (Homo sapiens) (UniProt Q06187); assay: Inhibition of BTK assessed as residual activity at 10 uM relative to control
[3] = target: T1, Cyclin-dependent kinase 2/cyclin A (Homo sapiens) (UniProt P24941+P20248+P78396); assay: Inhibition of CDK2-Cyclin A assessed as residual activity at 1 uM relative to control; type: protein-complex assay
Summary of the method: (§2)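 Standard radioactivity-based enzymatic assays were run across a 124-kinase panel (Dundee profiling), with compound at 1 µM. Kinase activity was expressed relative to control.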

[4] = target: Inhibitor of nuclear factor kappa-B kinase subunit beta (Homo sapiens) (UniProt O14920); assay: Inhibition of IKKbeta assessed as residual activity at 10 uM relative to control
[5] = target: Mitogen-activated protein kinase kinase kinase 1 (Homo sapiens) (UniProt Q13233); assay: Inhibition of MEKK1 assessed as residual activity at 10 uM relative to control
[6] = target: Serine/threonine-protein kinase 26 (Homo sapiens) (UniProt Q9P289); assay: Inhibition of MST4 assessed as residual activity at 10 uM relative to control
[7] = target: Dual specificity mitogen-activated protein kinase kinase 1 (Homo sapiens) (UniProt Q02750); assay: Inhibition of MKK1 assessed as residual activity at 10 uM relative to control
Brain [8] = assay: AUClast in Swiss albino mouse brain at 1 mg/kg, iv; type: ADME, organism-based; parameters: time 0 - last, dose 1 mg/kg, route intravenous; details: in vivo; summary of the method: as §1
[9] = target: Ribosomal protein S6 kinase beta-1 (Homo sapiens) (UniProt P23443); assay: Inhibition of S6K1 assessed as residual activity at 10 uM relative to control
[10] = target: Proto-oncogene tyrosine-protein kinase Src (Homo sapiens) (UniProt P12931); assay: Inhibition of Src assessed as residual activity at 10 uM relative to control
[11] = Inhibition of PKA assessed as residual activity at 1 uM relative to control
[12] = target: Serine/threonine-protein kinase PAK 5 (Homo sapiens) (UniProt Q9P286); assay: Inhibition of PAK5 assessed as residual activity at 10 uM relative to control
[13] = target: Mitogen-activated protein kinase kinase kinase 1 (Homo sapiens) (UniProt Q13233); assay: Inhibition of MEKK1 assessed as residual activity at 1 uM relative to control
[14] = target: Dual specificity tyrosine-phosphorylation-regulated kinase 2 (Homo sapiens) (UniProt Q92630); assay: Inhibition of DYRK2 assessed as residual activity at 1 uM relative to control; summary of the method: as §2
[15] = target: Eukaryotic elongation factor 2 kinase (Homo sapiens) (UniProt O00418); assay: Inhibition of EF2K assessed as residual activity at 10 uM relative to control
[16] = target: Leucine-rich repeat serine/threonine-protein kinase 2 (Homo sapiens, UniProt Q5S007); assay: Inhibition of wild-type LRRK2 phosphorylation at Ser910 expressed in HEK293 cells at 0.1 to 0.3 uM after 90 mins by immunoblot analysis; type: cell-based
Summary of the method: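 HEK293 cells stably expressing wild-type GFP-LRRK2 exposed to DMSO or increasing inhibitor concentrations for 90 min. Lysates immunoblotted for LRRK2 phosphorylated at Ser910 and Ser935 and for total LRRK2.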

[17] = target: Serine/threonine-protein kinase 26 (Homo sapiens) (UniProt Q9P289); assay: Inhibition of MST4 assessed as residual activity at 1 uM relative to control
[18] = Inhibition of CK1 assessed as residual activity at 1 uM relative to control; summary of the method: as §2
[19] = target: Glycogen synthase kinase-3 beta (Homo sapiens) (UniProt P49841); assay: Inhibition of GSK3b assessed as residual activity at 1 uM relative to control; summary of the method: as §2
[20] = target: MAP kinase-interacting serine/threonine-protein kinase 2 (Homo sapiens) (UniProt Q9HBH9); assay: Inhibition of MNK2 assessed as residual activity at 1 uM relative to control
[21] = target: Receptor-interacting serine/threonine-protein kinase 2 (Homo sapiens) (UniProt O43353); assay: Inhibition of RIPK2 assessed as residual activity at 1 uM relative to control
Mus musculus [22] = assay: Inhibition of LRRK2 phosphorylation at Ser935 in C57BL/6 mouse spleen at 50 mg/kg, po administered for 8 hrs followed by 2 hrs dosing; type: functional, organism-based; parameters: dose 50 mg/kg
Summary of the method: (§3)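 Mice were dosed by oral gavage at 10 or 50 mg/kg. Brain, spleen and kidney were collected. Endogenous LRRK2 was resolved by SDS–PAGE and blotted with phospho-specific antibodies to Ser910 and Ser935 and with an antibody to total LRRK2.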

[23] = target: Serine/threonine-protein kinase pim-2 (Homo sapiens) (UniProt Q9P1W9); assay: Inhibition of PIM2 assessed as residual activity at 10 uM relative to control
[24] = target: Tau-tubulin kinase 1 (Homo sapiens) (UniProt Q5TCY1); assay: Inhibition of TTBK1 assessed as residual activity at 10 uM relative to control
Summary of the method: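 Radioactivity-based enzymatic kinase assays run across a 124-kinase profiling panel (Dundee), reporting the remaining kinase activity relative to a control.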

[25] = target: Dual specificity mitogen-activated protein kinase kinase 6 (Homo sapiens) (UniProt P52564); assay: Inhibition of MKK6 assessed as residual activity at 10 uM relative to control
[26] = target: T1, Cyclin-dependent kinase 2/cyclin A (Homo sapiens); assay: Inhibition of CDK2-Cyclin A assessed as residual activity at 10 uM relative to control; type: protein-complex assay
Mus musculus [27] = assay: Inhibition of LRRK2 phosphorylation at Ser910 in C57BL/6 mouse kidney at 50 mg/kg, po administered for 8 hrs followed by 2 hrs dosing; type: functional, organism-based; parameters: dose 50 mg/kg; summary of the method: as §3
[28] = target: Eukaryotic translation initiation factor 2-alpha kinase 3 (Homo sapiens) (UniProt Q9NZJ5); assay: Inhibition of EIF2AK3 assessed as residual activity at 10 uM relative to control
[29] = target: Insulin receptor-related protein (Homo sapiens) (UniProt P14616); assay: Inhibition of IRR assessed as residual activity at 10 uM relative to control
[30] = target: Ephrin type-B receptor 1 (Homo sapiens) (UniProt P54762); assay: Inhibition of EPH-B1 assessed as residual activity at 1 uM relative to control; summary of the method: as §2
[31] = target: Dual specificity mitogen-activated protein kinase kinase 2 (Homo sapiens) (UniProt P36507); assay: Inhibition of MKK2 assessed as residual activity at 1 uM relative to control
Mus musculus [32] = assay: Inhibition of LRRK2 phosphorylation at Ser935 in C57BL/6 mouse spleen at 10 mg/kg, po administered for 8 hrs followed by 2 hrs dosing; type: functional, organism-based; parameters: dose 10 mg/kg; summary of the method: as §3
[33] = target: Dual specificity mitogen-activated protein kinase kinase 1 (Homo sapiens) (UniProt Q02750); assay: Inhibition of MKK1 assessed as residual activity at 1 uM relative to control
[34] = target: RAC-alpha serine/threonine-protein kinase (Homo sapiens) (UniProt P31749); assay: Inhibition of PKBalpha assessed as residual activity at 1 uM relative to control
[35] = target: Serine/threonine-protein kinase N2 (Homo sapiens) (UniProt Q16513); assay: Inhibition of PRK2 assessed as residual activity at 10 uM relative to control

Sequence of Mitogen-activated protein kinase kinase kinase 1 (Homo sapiens) (Q13233 whole entry): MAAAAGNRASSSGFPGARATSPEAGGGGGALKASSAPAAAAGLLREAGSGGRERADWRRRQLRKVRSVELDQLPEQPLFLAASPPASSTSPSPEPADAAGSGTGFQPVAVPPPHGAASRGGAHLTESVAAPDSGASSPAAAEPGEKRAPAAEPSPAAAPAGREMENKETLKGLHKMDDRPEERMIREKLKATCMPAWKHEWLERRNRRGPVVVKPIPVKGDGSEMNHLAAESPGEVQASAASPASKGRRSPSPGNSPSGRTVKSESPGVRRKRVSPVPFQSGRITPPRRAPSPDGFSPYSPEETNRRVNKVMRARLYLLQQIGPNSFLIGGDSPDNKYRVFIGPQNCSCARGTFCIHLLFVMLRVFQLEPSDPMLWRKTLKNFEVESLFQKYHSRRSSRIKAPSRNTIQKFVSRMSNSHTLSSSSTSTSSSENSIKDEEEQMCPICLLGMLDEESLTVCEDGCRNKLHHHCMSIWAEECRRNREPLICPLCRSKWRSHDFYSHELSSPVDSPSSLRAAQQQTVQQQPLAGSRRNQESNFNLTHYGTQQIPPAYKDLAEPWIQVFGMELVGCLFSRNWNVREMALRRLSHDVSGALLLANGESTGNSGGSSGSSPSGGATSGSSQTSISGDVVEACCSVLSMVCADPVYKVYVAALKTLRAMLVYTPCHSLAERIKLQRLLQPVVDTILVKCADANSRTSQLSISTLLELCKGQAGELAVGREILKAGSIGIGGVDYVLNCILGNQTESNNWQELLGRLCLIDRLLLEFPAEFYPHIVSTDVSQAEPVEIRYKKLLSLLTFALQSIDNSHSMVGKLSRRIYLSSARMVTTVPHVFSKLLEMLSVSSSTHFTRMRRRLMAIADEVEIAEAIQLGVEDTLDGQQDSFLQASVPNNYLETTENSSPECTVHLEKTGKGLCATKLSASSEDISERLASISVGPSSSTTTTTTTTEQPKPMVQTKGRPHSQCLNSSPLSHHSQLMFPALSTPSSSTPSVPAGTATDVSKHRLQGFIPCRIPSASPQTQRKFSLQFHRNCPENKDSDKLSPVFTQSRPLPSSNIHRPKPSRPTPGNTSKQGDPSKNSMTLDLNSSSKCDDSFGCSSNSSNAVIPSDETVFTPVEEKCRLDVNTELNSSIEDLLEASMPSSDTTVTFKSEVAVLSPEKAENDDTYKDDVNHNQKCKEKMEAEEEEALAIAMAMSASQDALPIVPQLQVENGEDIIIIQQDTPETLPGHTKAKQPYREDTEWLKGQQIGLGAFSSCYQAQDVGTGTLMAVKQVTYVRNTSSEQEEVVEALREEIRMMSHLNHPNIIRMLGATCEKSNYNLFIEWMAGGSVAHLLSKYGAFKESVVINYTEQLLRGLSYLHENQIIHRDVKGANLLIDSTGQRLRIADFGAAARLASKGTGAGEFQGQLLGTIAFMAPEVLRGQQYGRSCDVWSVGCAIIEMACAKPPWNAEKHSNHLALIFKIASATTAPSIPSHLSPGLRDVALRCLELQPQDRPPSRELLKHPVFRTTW
Sequence of Dual specificity mitogen-activated protein kinase kinase 1 (Homo sapiens) (Q02750 whole entry): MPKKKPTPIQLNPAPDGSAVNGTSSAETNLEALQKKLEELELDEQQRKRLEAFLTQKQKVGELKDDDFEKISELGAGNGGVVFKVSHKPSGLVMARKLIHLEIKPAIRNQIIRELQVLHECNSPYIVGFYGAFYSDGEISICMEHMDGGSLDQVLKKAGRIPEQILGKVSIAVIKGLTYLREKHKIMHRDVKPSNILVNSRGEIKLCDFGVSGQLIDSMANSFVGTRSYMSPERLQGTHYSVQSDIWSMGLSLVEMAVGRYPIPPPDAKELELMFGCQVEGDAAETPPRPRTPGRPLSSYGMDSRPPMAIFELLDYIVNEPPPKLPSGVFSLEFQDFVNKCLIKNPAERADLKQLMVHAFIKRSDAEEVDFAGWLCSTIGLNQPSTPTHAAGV
Sequence of Serine/threonine-protein kinase 26 (Homo sapiens) (Q9P289 2-416 limits assumed): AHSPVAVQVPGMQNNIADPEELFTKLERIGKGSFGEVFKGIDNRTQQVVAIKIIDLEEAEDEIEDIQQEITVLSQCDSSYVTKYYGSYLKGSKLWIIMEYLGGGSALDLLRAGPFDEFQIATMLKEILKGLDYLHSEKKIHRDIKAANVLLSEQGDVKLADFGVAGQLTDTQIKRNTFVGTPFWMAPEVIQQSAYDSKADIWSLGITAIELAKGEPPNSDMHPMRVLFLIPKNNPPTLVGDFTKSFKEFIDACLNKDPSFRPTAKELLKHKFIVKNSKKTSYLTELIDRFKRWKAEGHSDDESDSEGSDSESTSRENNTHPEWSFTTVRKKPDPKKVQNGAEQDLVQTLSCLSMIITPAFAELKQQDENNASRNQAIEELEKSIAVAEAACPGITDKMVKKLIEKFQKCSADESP
Sequence of Insulin receptor-related protein (Homo sapiens) (P14616 27-742 limits assumed): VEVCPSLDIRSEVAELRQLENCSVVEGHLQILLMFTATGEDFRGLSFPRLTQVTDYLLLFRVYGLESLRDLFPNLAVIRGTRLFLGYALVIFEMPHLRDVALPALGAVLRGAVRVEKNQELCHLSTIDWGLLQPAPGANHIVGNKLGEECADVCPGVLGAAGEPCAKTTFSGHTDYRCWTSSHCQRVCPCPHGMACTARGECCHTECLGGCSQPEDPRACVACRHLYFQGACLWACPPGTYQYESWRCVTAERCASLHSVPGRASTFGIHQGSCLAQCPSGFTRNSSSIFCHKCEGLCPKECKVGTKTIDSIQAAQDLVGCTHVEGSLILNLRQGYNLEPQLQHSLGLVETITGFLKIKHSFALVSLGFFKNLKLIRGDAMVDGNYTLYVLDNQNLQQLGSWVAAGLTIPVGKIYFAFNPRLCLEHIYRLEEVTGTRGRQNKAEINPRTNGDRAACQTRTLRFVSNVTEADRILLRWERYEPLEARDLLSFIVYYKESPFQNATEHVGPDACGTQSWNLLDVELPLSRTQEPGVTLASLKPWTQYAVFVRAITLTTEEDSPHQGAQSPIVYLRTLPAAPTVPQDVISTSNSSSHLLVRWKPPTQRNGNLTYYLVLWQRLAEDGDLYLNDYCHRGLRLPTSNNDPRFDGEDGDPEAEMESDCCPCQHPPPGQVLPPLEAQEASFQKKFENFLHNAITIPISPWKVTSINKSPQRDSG
Sequence of Insulin receptor-related protein (Homo sapiens) (P14616 747-1297 limits assumed): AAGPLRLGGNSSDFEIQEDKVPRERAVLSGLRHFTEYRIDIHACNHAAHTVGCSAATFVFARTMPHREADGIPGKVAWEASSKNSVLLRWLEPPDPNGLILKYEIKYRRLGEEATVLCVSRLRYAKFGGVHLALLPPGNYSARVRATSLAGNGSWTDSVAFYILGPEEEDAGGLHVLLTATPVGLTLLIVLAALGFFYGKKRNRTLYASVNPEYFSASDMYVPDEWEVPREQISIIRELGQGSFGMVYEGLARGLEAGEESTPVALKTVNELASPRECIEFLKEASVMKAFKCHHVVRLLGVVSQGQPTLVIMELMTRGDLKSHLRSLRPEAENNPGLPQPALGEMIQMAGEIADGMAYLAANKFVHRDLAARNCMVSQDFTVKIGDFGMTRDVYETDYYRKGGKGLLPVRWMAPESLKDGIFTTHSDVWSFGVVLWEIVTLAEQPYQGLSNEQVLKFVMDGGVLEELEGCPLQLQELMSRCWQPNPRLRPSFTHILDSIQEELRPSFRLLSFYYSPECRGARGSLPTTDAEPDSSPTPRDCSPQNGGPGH
Sequence of Dual specificity mitogen-activated protein kinase kinase 2 (Homo sapiens) (P36507 whole entry): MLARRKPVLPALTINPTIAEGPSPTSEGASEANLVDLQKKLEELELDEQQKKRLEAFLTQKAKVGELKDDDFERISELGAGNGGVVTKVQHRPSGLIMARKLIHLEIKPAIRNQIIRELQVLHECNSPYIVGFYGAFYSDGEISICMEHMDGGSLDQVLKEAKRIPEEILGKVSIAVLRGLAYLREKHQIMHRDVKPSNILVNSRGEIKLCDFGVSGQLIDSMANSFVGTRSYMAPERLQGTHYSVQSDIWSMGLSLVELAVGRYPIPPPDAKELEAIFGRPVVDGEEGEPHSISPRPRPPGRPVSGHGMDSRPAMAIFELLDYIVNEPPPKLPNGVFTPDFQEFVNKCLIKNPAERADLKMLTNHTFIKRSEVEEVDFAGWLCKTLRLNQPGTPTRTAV
Sequence of Eukaryotic elongation factor 2 kinase (Homo sapiens) (O00418 whole entry): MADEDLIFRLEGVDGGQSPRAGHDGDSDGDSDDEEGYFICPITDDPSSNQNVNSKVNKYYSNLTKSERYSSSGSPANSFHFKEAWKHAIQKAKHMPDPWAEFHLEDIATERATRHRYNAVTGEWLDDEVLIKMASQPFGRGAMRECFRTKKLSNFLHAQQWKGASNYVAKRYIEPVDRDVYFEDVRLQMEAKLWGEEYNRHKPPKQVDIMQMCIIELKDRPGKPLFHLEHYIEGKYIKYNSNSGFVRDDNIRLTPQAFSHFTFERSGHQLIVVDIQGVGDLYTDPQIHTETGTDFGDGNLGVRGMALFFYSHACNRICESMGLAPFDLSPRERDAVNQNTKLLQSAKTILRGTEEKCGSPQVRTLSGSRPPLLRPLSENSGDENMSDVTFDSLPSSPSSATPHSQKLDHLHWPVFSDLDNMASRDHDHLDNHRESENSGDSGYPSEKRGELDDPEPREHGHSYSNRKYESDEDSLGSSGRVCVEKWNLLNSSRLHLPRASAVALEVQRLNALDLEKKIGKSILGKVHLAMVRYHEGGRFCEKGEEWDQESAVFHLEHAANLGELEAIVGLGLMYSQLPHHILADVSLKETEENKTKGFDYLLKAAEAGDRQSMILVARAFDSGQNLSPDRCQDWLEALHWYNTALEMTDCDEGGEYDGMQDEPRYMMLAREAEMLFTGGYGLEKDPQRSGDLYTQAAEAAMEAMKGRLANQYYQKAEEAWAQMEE
Sequence of Dual specificity mitogen-activated protein kinase kinase 6 (Homo sapiens) (P52564 whole entry): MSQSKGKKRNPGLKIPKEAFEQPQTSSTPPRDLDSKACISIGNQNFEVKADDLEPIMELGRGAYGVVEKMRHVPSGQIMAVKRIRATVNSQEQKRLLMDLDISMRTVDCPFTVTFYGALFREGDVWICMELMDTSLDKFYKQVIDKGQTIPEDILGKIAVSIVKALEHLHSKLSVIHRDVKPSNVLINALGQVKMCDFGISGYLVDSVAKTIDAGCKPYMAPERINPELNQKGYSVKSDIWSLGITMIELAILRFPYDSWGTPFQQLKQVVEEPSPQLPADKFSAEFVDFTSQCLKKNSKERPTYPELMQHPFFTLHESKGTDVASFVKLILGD

## COc1cc(N2CCC(N3CCN(C)CC3)CC2)ccc1Nc1ncc(Cl)c(Nc2ccccc2S(=O)(=O)C(C)C)n1 [TAE-684]
Brain [1]
  AUClast: 14430 ng·h/mL
[2]
  Activity: 38%
[3]
  Activity: 68%
[4]
  Activity: 107%
[5]
  Activity: 104%
[6]
  Activity: 55%
[7]
  Activity: 30%
Brain [8]
  AUClast: 1318 ng·h/mL
[9]
  Activity: 68%
[10]
  Activity: 20%
[11]
  Activity: 90%
[12]
  Activity: 35%
[13]
  Activity: 109%
[14]
  Activity: 105%
[15]
  Activity: 94%
[16]
  inhibition: Active
[17]
  Activity: 92%
[18]
  Activity: 102%
[19]
  Activity: 104%
[20]
  Activity: 101%
[21]
  Activity: 94%
Mus musculus [22]
  inhibition: Active
[23]
  Activity: 107%
[24]
  Activity: 101%
[25]
  Activity: 75%
[26]
  Activity: 38%
Mus musculus [27]
  inhibition: Active
[28]
  Activity: 95%
[29]
  Activity: 66%
[30]
  Activity: 50%
[31]
  Activity: 69%
Mus musculus [32]
  inhibition: Active
[33]
  Activity: 91%
[34]
  Activity: 102%
[35]
  Activity: 18%
